Results from ChEMBL document CHEMBL1122510, “Actinidin hydrolysis of substituted-phenyl hippurates: a quantitative structure-activity relationship and graphics comparison with hydrolysis by papain” (J Med Chem, 1984).

assay: Michaelis constant for Actinidin-catalyzed hydrolysis; format: ADME
Method in brief: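 Actinidin purified in-house from kiwi fruit, stored as crystal suspension in 0.1 M sodium phosphate pH 6 with 20% ammonium sulfate; diluted, activated with aqueous DTE (~15 mg/mL), then diluted in 0.1 M sodium phosphate pH 6.0. Substituted-phenyl hippurate added in CH3CN to enzyme-buffer at 25 °C; initial hydrolysis rates read spectrophotometrically at ≥8 substrate concentrations.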

Row | Structure (SMILES) | Log 1/Km
1 | O=C(CNC(=O)c1ccccc1)Oc1cccc(Br)c1 | 3.64
2 | O=C(CNC(=O)c1ccccc1)Oc1cccc(F)c1 | 3.01
3 | O=C(CNC(=O)c1ccccc1)Oc1cccc(I)c1 | 3.93
4 | CCc1cc(C)cc(OC(=O)CNC(=O)c2ccccc2)c1 | 3.52
5 | O=C(CNC(=O)c1ccccc1)Oc1cc(Cl)cc(Cl)c1 | 3.84
6 | NC(=O)c1cccc(OC(=O)CNC(=O)c2ccccc2)c1 | 3.15
7 | CC(=O)Nc1cccc(OC(=O)CNC(=O)c2ccccc2)c1 | 3.18
8 | NS(=O)(=O)c1cccc(OC(=O)CNC(=O)c2ccccc2)c1 | 3.42
9 | O=C(CNC(=O)c1ccccc1)Oc1ccccc1 | 2.77
10 | O=C(CNC(=O)c1ccccc1)Oc1cccc([N+](=O)[O-])c1 | 3.53
11 | O=C(CNC(=O)c1ccccc1)Oc1cc(Cl)c(Cl)c(Cl)c1 | 4.01
12 | Cc1cc(C)cc(OC(=O)CNC(=O)c2ccccc2)c1 | 3.37
13 | O=C(CNC(=O)c1ccccc1)Oc1cccc(Cl)c1 | 3.63
14 | COc1cc(OC)cc(OC(=O)CNC(=O)c2ccccc2)c1 | 3.6
15 | N#Cc1cccc(OC(=O)CNC(=O)c2ccccc2)c1 | 3.08
16 | CC(C)(C)c1cccc(OC(=O)CNC(=O)c2ccccc2)c1 | 3.66
17 | O=C(CNC(=O)c1ccccc1)Oc1cccc(C(F)(F)F)c1 | 3.47
18 | O=C(CNC(=O)c1ccccc1)Oc1cc([N+](=O)[O-])cc([N+](=O)[O-])c1 | 3.9

Results, then the compound that gave them:

Row | Log 1/Km | Structure (SMILES)
19 | 3.26 | Cc1cccc(OC(=O)CNC(=O)c2ccccc2)c1
20 | 3.47 | CC(=O)c1ccc(OC(=O)CNC(=O)c2ccccc2)cc1
21 | 2.95 | Cc1ccc(OC(=O)CNC(=O)c2ccccc2)cc1
22 | 3.8 | O=C(CNC(=O)c1ccccc1)Oc1ccc([N+](=O)[O-])cc1
23 | 3.04 | O=C(CNC(=O)c1ccccc1)Oc1ccc(Cl)cc1
24 | 2.72 | O=C(CNC(=O)c1ccccc1)Oc1ccc(F)cc1
25 | 2.87 | COc1ccc(OC(=O)CNC(=O)c2ccccc2)cc1
26 | 3.47 | NC(=O)c1ccc(OC(=O)CNC(=O)c2ccccc2)cc1
27 | 3.22 | NS(=O)(=O)c1ccc(OC(=O)CNC(=O)c2ccccc2)cc1
28 | 2.55 | Nc1ccc(OC(=O)CNC(=O)c2ccccc2)cc1
29 | 3.62 | N#Cc1ccc(OC(=O)CNC(=O)c2ccccc2)cc1
